High-throughput results from PubChem BioAssay.
A selection: hits, their analogues and other compounds. The true share with any hit is near 1.3%.
G6PDH CS: inhibits Leuconostoc G6PDH, flagging false hits in G6PDH-based assays; Purified L. mesenteroides G6PDH, diaphorase/resazurin coupled fluorescence, 45 min; inhibition, % at 5 µM; 200,000 compounds, 0.12% hits; in the data active = inhibition above about 50%
PfGluPho inh: PfG6PD (Plasmodium falciparum) enzyme inhibition; PfGluPho enzyme, NADPH resazurin-diaphorase fluorescence; 350,000 compounds, 0.78% hits; inhibition, % at 20 µM;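 active = inhibition reaching at least a set limit at 20 µM in the primary screen, cut at about 59% in these data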;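 also: 0% = DMSO wells with substrate and 100% = DMSO wells lacking glucose-6-phosphate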
Diaph inh CS: counter-screen for diaphorase-based assays: diaphorase inhibitors and chemical oxidizers | diaphorase resazurin-to-resorufin fluorescence, NADH, 16 min; bacterial (C. kluyveri) enzyme, not human | inhibition, % at 20 µM | 190,000 compounds, 0.69% hits | AID 1217;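 active = primary screen inhibition at 20 µM above a set limit, cut at about 50% in these data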;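 also: plate controls were DMSO with full reaction for no effect and wells lacking NADH for full effect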
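material = Clostridium kluyveri diaphorase enzyme | amount = 0.14 U/mL diaphorase, enzyme working solution | schedule = incubation 16 min, room temperature | detection = fluorescence of resorufin formed from resazurin, Ex 544/Em 590 nm | benchmarks = positive control minus NADH, DMSO neutral control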
HKDC1 inh: inhibitors of human hexokinase HKDC1; Q2TB90; recombinant HKDC1, G6PDH/diaphorase resazurin coupled fluorescence; inhibition, % at 20 µM; 340,000 compounds, 0.16% hits; AID 493160;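 active = inhibition above about 35% when tested at 20 µM, limit read from the data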;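 also: plate controls were DMSO wells with enzyme for no effect and DMSO wells lacking enzyme for full effect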
Target sequence (Q2TB90 whole entry, looked up): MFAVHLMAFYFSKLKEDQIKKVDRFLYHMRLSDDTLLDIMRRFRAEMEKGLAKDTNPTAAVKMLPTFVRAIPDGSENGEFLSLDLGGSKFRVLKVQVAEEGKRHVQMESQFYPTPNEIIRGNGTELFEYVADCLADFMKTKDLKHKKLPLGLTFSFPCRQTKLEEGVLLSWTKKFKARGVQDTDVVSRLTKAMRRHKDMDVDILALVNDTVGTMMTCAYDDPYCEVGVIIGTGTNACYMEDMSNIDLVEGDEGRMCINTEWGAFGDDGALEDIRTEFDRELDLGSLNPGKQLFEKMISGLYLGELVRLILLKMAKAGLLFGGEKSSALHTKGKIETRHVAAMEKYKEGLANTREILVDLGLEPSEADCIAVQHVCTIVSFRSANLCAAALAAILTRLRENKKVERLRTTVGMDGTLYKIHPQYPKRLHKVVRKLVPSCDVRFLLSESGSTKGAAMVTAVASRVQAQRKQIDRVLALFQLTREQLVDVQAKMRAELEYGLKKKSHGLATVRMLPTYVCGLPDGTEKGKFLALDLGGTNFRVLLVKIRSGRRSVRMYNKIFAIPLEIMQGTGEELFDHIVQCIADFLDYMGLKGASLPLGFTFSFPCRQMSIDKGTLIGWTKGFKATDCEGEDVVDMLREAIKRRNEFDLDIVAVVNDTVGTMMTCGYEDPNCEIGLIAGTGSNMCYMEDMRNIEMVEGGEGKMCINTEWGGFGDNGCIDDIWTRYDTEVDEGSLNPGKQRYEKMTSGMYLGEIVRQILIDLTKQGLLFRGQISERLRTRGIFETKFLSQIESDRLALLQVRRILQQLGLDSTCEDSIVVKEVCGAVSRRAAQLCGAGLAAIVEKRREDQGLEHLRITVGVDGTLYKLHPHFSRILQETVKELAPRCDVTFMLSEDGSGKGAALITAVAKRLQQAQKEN
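Material – in-house recombinant HK5 (HKDC1) enzyme · Quantity – HKDC1 at 5 µg/mL · Buffer or medium – pH 8.0 Tris buffer with 10 mM MgCl2 · Reagent – glucose with 1 mM ATP · Dosing – single 20 µM dose · Times – reaction time 90 min, room temperature, protected from light · Technique – resorufin fluorescence at 613 nm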
Diaphorase act: activates diaphorase or chemically reduces, flagging diaphorase assay artifacts. Diaphorase/resazurin coupled assay, resorufin fluorescence, 16 min; active compounds read high; 1 = vehicle wells, 0 = NADH-free wells. activation factor at 20 µM. 190,000 compounds, 0.005% hits;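 active = diaphorase activity raised at least twofold by the compound at 20 µM; inactive = activation factor below 2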
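Material: purified diaphorase enzyme from Clostridium kluyveri / Medium: HEPES pH 7.4 buffer with MgCl2 and Tween 20 / Schedule: enzyme reaction of 16 min at room temperature / Measured by: resorufin fluorescence, excitation 544 nm, emission 590 nm / Evaluation: rise in resorufin formation, marking diaphorase activation or chemical reduction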
PfGluPho conf: PfG6PD inhibition, single-dose confirmed | shares compounds with PfGluPho inh | recombinant PfGluPho, NADPH-diaphorase-resazurin fluorescence | inhibition, % at 20 µM | 2,400 compounds, 34% hits | AID 504753;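 active = inhibition of at least 50% at 20 µM in any single replicate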;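 also: 0% = DMSO with substrate and 100% = DMSO lacking glucose-6-phosphate substrate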
Diaphorase 10uM: inhibits diaphorase or oxidizes, flagging false PfG6PD hits. inhibition, % at 20 µM. AID 504862. diaphorase-coupled resazurin reduction, fluorescence, NADPH 10 uM. shares compounds with PfGluPho inh. 820 compounds, 39% hits;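 active = average inhibition reaching 50% or more with the compound at 20 µM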;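 also: resorufin red fluorescence formed as diaphorase reduces resazurin using NADPH; 0% = DMSO with enzyme and 100% = DMSO without enzyme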
Diaph ctr 30uM: inhibits diaphorase or oxidizes, flagging false PfG6PD hits; shares compounds with PfGluPho inh; Diaphorase/resazurin coupled assay, resorufin fluorescence, 30 uM NADPH; inhibition, % at 20 µM; 820 compounds, 29% hits; AID 504863;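 active = inhibition averaging 50% or more, tested at 20 µM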;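 also: 0% = DMSO with enzyme and 100% = DMSO wells lacking diaphorase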
* hit, by the source's call; . = no result shown.

SMILES | G6PDH CS | PfGluPho inh | Diaph inh CS | HKDC1 inh | Diaphorase act | PfGluPho conf | others
CCOc1cc(NCc2ccccc2)c2ncn(C(C)C)c2c1 | . | 66* | . | 14 | . | 48* | Diaphorase 10uM=8;Diaph ctr 30uM=-3
CC(=O)c1ccc(NC(=O)C2Cc3ccccc3CN2C(=O)c2ccccc2)cc1 (centres undefined) | -12 | 68* | 16 | -7 | 0.8 | 37
COc1ccc(/C=C2\N=C(SC)SC2=O)cc1OC | 4 | 0 | 14 | 3 | 0.9 | .
Cc1ccsc1/C=N\NC(=O)CC(=O)NCc1ccccc1 | 6 | 86* | 15 | 8 | 0.9 | 73* | Diaphorase 10uM=61*;Diaph ctr 30uM=41
O=C(/C=C/c1ccccc1)NCc1ccco1 | 14 | -8 | -13 | -9 | 1.1 | .
O=C(CSc1nc2ccccc2o1)NCc1ccc2c(c1)OCO2 | -3 | -3 | 29 | 4 | 0.7 | .
On1c(-c2ccc(Cl)cc2)nc2ccccc21 | 4 | 32 | -5 | -7 | 1 | .
C=CCN(CC=C)C(=O)c1c(OC)cccc1OC | 3 | -9 | 12 | -10 | 0.9 | .
O=C(CSc1nnc2c(n1)[nH]c1ccccc12)Nc1ccc2c(c1)OCO2 | -3 | 64* | 12 | -5 | 0.9 | 0
COc1ccc(CC2=CC(=O)c3ccccc3C2=O)cc1 | . | 85* | . | 29 | . | 9
Cc1ccc(S(=O)(=O)N2CCOCC2)cc1C(=O)Nc1nc(-c2ccccn2)cs1 | . | 47 | . | -7 | . | .
O=C(Cn1sc2ccccc2c1=O)Nc1ccccc1 | . | 122* | . | . | . | 107* | Diaphorase 10uM=-10;Diaph ctr 30uM=10
COc1ccc(Cc2nnc(N/N=C/c3ccc(C)o3)[nH]c2=O)cc1 | -2 | 19 | -2 | -13 | 1 | .
CCC[C@H]1CN(c2ccc(Br)cc2)C(=O)[C@@H]1CC(=O)Nc1ccc(OC)cc1 | . | 5 | . | . | . | .
COC(=O)c1c(NC(=O)c2ccccc2C(=O)O)sc2c1CCCC2 | . | -31 | . | . | . | .
CCN1CCN(c2nc(C)nc3c2sc(=S)n3C)CC1 | -22 | 76* | 24 | -5 | 0.8 | 62* | Diaphorase 10uM=-19;Diaph ctr 30uM=-15
COc1ccc(N2C=C3C(=O)C(C)(OC(=O)CCc4ccccc4)C(=O)C=C3C=C2c2ccc(C#N)cc2)cc1 (centres undefined) | . | 69* | . | 35 | . | 4
C#CCOCCOCCOCCNc1nc(N2CCN(C(=O)CCCCCCCCCCNC(=O)[C@H](CCCCN)n3cc(CCO)nn3)CC2)nc(N2CCN(C(=O)CCCCCCCCCCNC(=O)[C@@H]([C@H](C)O)n3cc(C)nn3)CC2)n1 | . | 66* | . | 0 | . | 29
COc1ccccc1C=NN1C(=O)CSC1=S | . | 7 | . | -1 | . | .
COc1ccc(N)cc1-n1c(C)ccc1C | 44 | 78* | 43 | 14 | 0.6 | 13
O=C(CCN1C(=O)/C(=C\c2ccccc2)SC1=S)Nc1ccc(C(=O)O)cc1 | . | -24 | . | 10 | . | .
CC1OC(OC2C(CO)OC(OCC3OC(OC(=O)[C@@]45CCC(C)(C)C[C@@H]4C4=CC[C@@H]6[C@@]7(C)CCC(OC8OCC(O)C(O)C8OC8OC(C)C(O)C(O)C8O)[C@@](C)(CO)C7CC[C@@]6(C)[C@]4(C)CC5)C(O)C(O)C3O)C(O)C2O)C(O)C(O)C1O (some centres undefined) | . | -19 | . | 2 | . | .
CCCOc1cc(NCc2ccccc2)c2ncn(C(C)C)c2c1 | . | 77* | . | 14 | . | 33
CN(C)S(=O)(=O)Nc1ccccn1 | . | 2 | . | -5 | . | .
Cc1ccc(NC(=O)CN2C(=O)S/C(=C\c3ccc(C(=O)O)cc3)C2=O)cc1 | . | -8 | . | -5 | . | .
SMILES | G6PDH CS | PfGluPho inh | Diaph inh CS | HKDC1 inh | Diaphorase act | PfGluPho conf | others
COc1cccc(NC(=O)c2ccc3c(c2)N(C)CCS3)c1 | . | 94* | . | -1 | . | 27
CC1CCc2c(nc3sc4c(c3c2N)CCCC4)C1 (centres undefined) | -14 | 95* | 13 | -6 | 0.9 | 57* | Diaphorase 10uM=51*;Diaph ctr 30uM=41
CC(=O)N1CC[n+]2c(-c3ccc(Cl)cc3Cl)csc21 | -4 | 59* | 15 | -1 | 0.8 | -9
CC1=CC(=O)C=C(C)C1=NOS(=O)(=O)c1ccccc1 | 10 | 112* | 0 | 12 | 1 | 111* | Diaphorase 10uM=103*;Diaph ctr 30uM=100*
COc1ccc2nc3ccccc3nc2c1N | . | 71* | . | 17 | . | 14
O=C(Nc1cc(C(F)(F)F)ccc1N1CCOCC1)c1cnccn1 | . | -7 | . | -4 | . | .
O=C(NC1CC1)c1cc(=S)[nH]c2ccccc12 | . | 60* | . | -8 | . | 9
CCCn1nc(C(=O)Nc2cccc(S(=O)(=O)N(C)c3ccccc3)c2)c2ccccc2c1=O | . | -2 | . | 1 | . | .
O=C1C(=C(c2ccccc2)N2CCOCC2)Cc2ccccc21 | . | 66* | . | . | . | 22
Cc1ccc2nc(N/N=C/c3ccco3)cc(C)c2c1 | 2 | 64* | -12 | 1 | 1.1 | 28
CC(C)(C)OC(=O)N1CCC(C(=O)N2CCOCC2)CC1 | 4 | -11 | 3 | 2 | 1 | .
Cc1cc(O)c(C(C)C)cc1NC(=O)Nc1ccc([N+](=O)[O-])cc1 | . | 23 | . | 8 | . | .
Oc1c(Br)cc(Br)cc1C=Nc1cccc2ncccc12 | . | 48 | . | 31 | . | 36
O=C(N/N=C/c1cccc(Br)c1)C1CC(=O)N(c2ccccc2)C1 (centres undefined) | . | 73* | . | 1 | . | 45
COc1ccc(NC(=O)c2ccc(NC(=O)CN3CCN(c4ccc(O)cc4)CC3)cc2)cc1 | . | 75* | . | 9 | . | 36
COc1ccc(CCn2c(NN=C3CCCCC3)nc3c2c(=O)[nH]c(=O)n3C)cc1 | . | 106* | . | 11 | . | 81* | Diaphorase 10uM=-8;Diaph ctr 30uM=-5
Brc1cccc(C=Nc2cccc3ncccc23)c1 | . | 10 | . | 14 | . | .
C#CCCc1cscc1/C=[N+](\[O-])c1ccc(C(=O)OCC)cc1 | . | 116* | . | 1 | . | 103* | Diaphorase 10uM=43;Diaph ctr 30uM=15
COc1cccc(OCCNc2cc(Cl)ccc2[N+](=O)[O-])c1 | -19 | 63* | 14 | -4 | 0.9 | -12
COc1ccc(-n2cc(-c3ccccc3)[nH]c2=S)cc1 | -13 | 38 | 15 | -1 | 0.8 | .
COc1cc(N)c2ncsc2c1 | . | 69* | . | 13 | . | 72* | Diaphorase 10uM=-11;Diaph ctr 30uM=-11
CC(C)Cc1nc2sc3c(NCc4ccco4)ncnc3c2c2c1COC(C)(C)C2 | -12 | 1 | 31 | -2 | 0.7 | .
Cc1cc(C)c(S(C)(=O)=O)c(S(=O)c2ccc(Cl)cc2)n1 (centres undefined) | -1 | -11 | 11 | -6 | 0.9 | .
CCSc1nnc(NC(=O)c2ccc3c(c2)OCO3)s1 | -18 | 85* | 6 | -1 | 0.9 | 74* | Diaphorase 10uM=68*;Diaph ctr 30uM=68*
Cc1cc(C(=O)CSc2nnc(-c3ccco3)o2)c(C)n1CC1COc2ccccc2O1 (centres undefined) | 0 | 17 | 21 | -1 | 0.8 | .
CCC(C)(C)n1nnnc1C(c1cc2ccc(OC)cc2[nH]c1=O)N1CCc2ccccc2C1 (centres undefined) | 4 | 7 | 47 | 11 | 0.5 | .
Cc1cc2c(=Cc3ccc(N(C)C)cc3)c3ccccc3n2[n+]1C | . | 27 | . | -4 | . | .
CC(C)(C)c1nnc(NC(=O)c2ccc(Cl)nc2)s1 | 4 | 103* | -7 | -12 | 1.1 | 95* | Diaphorase 10uM=81*;Diaph ctr 30uM=62*
